Rows were chosen to be rich in hits. Some 2.2% of all compounds tested hit in one or more screens of this group.
NR2E3 ag-1: NR2E3 agonists in two-hybrid cells, primary screen, cell-based, luminescence, CHO-S, Gal4-NCOR/VP16-NR2E3. inhibition of corepressor binding, % at 3.98 µM. AID 602229, 2012. 360,000 compounds, 0.35% hits. luciferase;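 active = inhibition above the mean of all tested compounds plus 3 SD, cut at about 70% in these data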;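 note: higher means lower luciferase signal from less NR2E3 corepressor binding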
Target sequence (Q9Y5X4 whole entry, looked up, the tested form may be a part): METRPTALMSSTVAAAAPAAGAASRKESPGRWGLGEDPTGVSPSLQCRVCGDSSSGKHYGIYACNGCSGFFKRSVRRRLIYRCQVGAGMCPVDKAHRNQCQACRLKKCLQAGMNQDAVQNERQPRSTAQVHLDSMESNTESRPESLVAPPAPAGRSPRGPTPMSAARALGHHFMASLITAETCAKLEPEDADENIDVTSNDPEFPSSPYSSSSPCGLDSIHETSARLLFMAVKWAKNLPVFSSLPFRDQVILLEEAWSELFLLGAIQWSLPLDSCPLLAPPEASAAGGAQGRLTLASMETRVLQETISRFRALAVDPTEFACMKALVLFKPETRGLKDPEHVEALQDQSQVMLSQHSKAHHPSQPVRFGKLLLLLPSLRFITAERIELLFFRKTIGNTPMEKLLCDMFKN
SMARCA2 act: SMARCA2 (BRM) function activators, primary screen, cell-based, luminescence, high throughput | AID 652017, 2013 | activation, % at 9.1 µM | 370,000 compounds, 1% hits | MG213 cells, MMTV-luciferase reporter, dexamethasone, overnight; in the data active = activation above about 7.8%
COUP-TFII inh: NR2F2 transcriptional activity inhibitors, primary screen, cell-based, luciferase reporter, HEK293T, luminescence; COUP transcription factor 2 (Homo sapiens), P24468; HEK293T NGFI-A luciferase reporter; inhibition, % at 8.6 µM; 370,000 compounds, 0.7% hits;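 active = inhibition above a per-plate cutoff, mean inhibition of test wells between control levels plus 3 SD, cut at about 38% in these data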;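 note: cells cotransfected with COUP-TFII expression vector driving the NGFI-A reporter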
NR2E3 ag-2: inhibitors of NR2E3-RetCOR corepressor binding, primary screen, NR2E3 agonist project, biochemical, TR-FRET, GST-NR2E3, biotin-RetCOR | Photoreceptor-specific nuclear receptor (Homo sapiens), Q9Y5X4 | 1536-well | inhibition of corepressor binding, % at 4.78 µM | 320,000 compounds, 0.12% hits | AID 2300, 2010;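 active = percent inhibition above the cutoff of mean plus 3 SD of all tested compounds, set per screening campaign, cut at about 20% in these data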
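system = GST-tagged NR2E3 plus biotinylated RetCOR corepressor | input = 1.35 nM GST-NR2E3 | also added = 7 nM biotin-RetCOR | schedule = 5 h incubation at 4 °C | measured by = TR-FRET with europium anti-GST and streptavidin-D2, 340 nm excitation | read-out = percent loss of FRET ratio relative to control wells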
GalR3 antag: GalR3 antagonists in HEK293 cells, primary screen, cell-based, fluorescence readout | Galanin receptor type 3 (Homo sapiens), O60755 | AID 651719, 2012 | 360,000 compounds, 0.44% hits | HEK293 GalR3-CNG cAMP membrane potential fluorescence; galR3 body fused to GalR1 C-terminus | inhibition, % at 3 µM;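 active = inhibition above the screen-wide average plus 3 SD, cut at about 13% in these data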;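 note: forskolin and galanin both at EC90 stimulate the cells; cAMP rise reported by CNG channel membrane potential dye signal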
GalR3 antag conf: GalR3 antagonist hit confirmation, cell-based, fluorescence, triplicate; shares compounds with GalR3 antag; HEK293 GalR3 CNG cAMP biosensor, membrane potential fluorescence; galR3 fused to GalR1 carboxy tail; challenged with forskolin and galanin at EC90; inhibition, % at 3 µM; 1,600 compounds, 59% hits; AID 652245, 2013;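 active = inhibition above the primary screen's cutoff, the mean inhibition of all screened compounds plus 3 SD, cut at about 13% in these data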
HEK-CNG parental: nonspecific cAMP agonists in parental HEK-CNG cells, counter-screen for GalR3 antagonist project, cell-based, fluorescence, high throughput; AID 652268, 2013; shares compounds with GalR3 antag; 1,600 compounds, 10% hits; activation, % at 3 µM; HEK293-CNG parental cells, cAMP membrane potential fluorescence; normalised: DMSO wells 0%, forskolin wells 100%; in the data active = activation above about 1.3%
Numbers stand for hits; i = inactive; nt = no result shown.

SMILES	NR2E3 ag-1	SMARCA2 act	COUP-TFII inh	NR2E3 ag-2	GalR3 antag	GalR3 antag conf	HEK-CNG parental
C[C@@H]1[C@@H](O)C[C@@]2(C[C@H](O)c3cc(Cl)ccc3O2)O[C@H]1c1ccccc1Cl	nt	i	i	nt	nt	nt	nt
COc1cc(C(=O)N/N=C/c2sccc2C)cc(OC)c1OC	i	i	i	nt	14	i	1.8
CCOC(=O)CSc1nnc(CNc2ccc(Cl)cc2)n1Cc1ccccc1	i	i	i	i	i	nt	nt
CSc1ccc(C(=O)C2CCCN(C(=O)CCn3cncn3)C2)cc1 (centres undefined)	i	i	i	i	i	nt	nt
Cc1c(C(=O)NCc2ccccc2C(F)(F)F)sc(=O)n1Cc1ccc(S(=O)(=O)N(C)C)cc1	i	i	i	nt	i	nt	nt
CS(=O)(=O)N1C[C@]2(c3ccccc3)CC1Cc1ccccc12	nt	nt	i	nt	nt	nt	nt
COc1cc2c(cc1OC)-c1cc(N3CCCCCC3)nc(=O)n1CC2	i	i	i	i	50	14	i
O=C(Nc1ccc2c(c1)CCC2)c1ccc(Cl)nc1	i	i	i	i	i	nt	nt
CCOC(=O)C1CCN(S(=O)(=O)c2ccc3c(c2)CC(C)N3C(=O)C2CC2)CC1 (centres undefined)	i	i	i	i	17	i	i
CCCC(=O)N1CCC[C@]2(CC[C@@H](CCC(=O)OCC)O2)C1	nt	i	i	nt	nt	nt	nt
COc1cc(OC)cc(C(=O)NCC(=O)NCCN2C(=O)S/C(=C\c3ccc4c(c3)OCO4)C2=O)c1	i	i	i	nt	13	i	i
Cc1c(C(=O)NN)sc(-c2ccccc2)c1C#N	i	i	i	i	16	i	i
O=C(/C=C/c1cn(-c2ccccc2)nc1-c1cccnc1)NCCN1CCOCC1	i	i	i	i	18	14	i
CC(c1ccccc1)n1cc(C(=O)N2CCCN(Cc3ccccc3)CC2)nn1 (centres undefined)	nt	i	i	nt	nt	nt	nt
COC(=O)C1CN(Cc2ccc(OC)cc2)CCS(=O)(=O)N1Cc1cn(Cc2ccccc2)nn1 (centres undefined)	nt	i	i	nt	nt	nt	nt
COc1ccc(CC(=O)Nc2cccc(SC)c2)cc1	i	i	i	i	i	nt	nt
CC(=O)N1CC(C)Oc2ccc(S(=O)(=O)NC(CC(=O)O)c3ccc(C)cc3C)cc21 (centres undefined)	i	i	i	i	i	nt	nt
Cc1cc(C)cc(C(=O)OCCN(C)C2CN(Cc3cn(Cc4ccc([N+](=O)[O-])cc4)nn3)S(=O)(=O)C2)c1 (centres undefined)	nt	i	i	nt	nt	nt	nt
Cc1ccc(NC(=O)NNC(=O)CCn2nc(C)c([N+](=O)[O-])c2C)cc1C	nt	i	i	nt	nt	nt	nt
CCOc1cc2c(cc1OC)C(NC(=O)c1ccco1)CC2=O (centres undefined)	i	i	i	i	17	i	i
COc1cc2c(cc1OC)-c1cc(N3CCCc4ccccc43)nc(=O)n1CC2	i	i	i	i	47	60	i
O=C(O)c1cccc(NS(=O)(=O)c2ccc(C3CCCCC3)cc2)c1	i	nt	nt	i	nt	nt	nt
Cc1nc2scc(-c3ccccc3)c2c(=O)n1N=C1C=CC(=O)C=C1	nt	i	i	nt	15	24	i
Cn1c(N)c(C(=O)COC(=O)CC(NC(=O)c2ccccc2Cl)c2ccccc2)c(=O)n(C)c1=O (centres undefined)	i	i	i	i	14	i	i
O=C(CNS(=O)(=O)c1cccs1)N1CCN(c2ncccn2)CC1	nt	i	i	nt	nt	nt	nt
SMILES	NR2E3 ag-1	SMARCA2 act	COUP-TFII inh	NR2E3 ag-2	GalR3 antag	GalR3 antag conf	HEK-CNG parental
O=C(NCCc1c[nH]c2ccccc12)OCc1cn(Cc2cccc(F)c2)nn1	nt	i	i	nt	nt	nt	nt
COC(=O)C1CN(Cc2cn(Cc3ccc(OC)cc3)nn2)CCS(=O)(=O)N1Cc1ccc(C)cc1 (centres undefined)	nt	i	i	nt	nt	nt	nt
COc1ccc(-c2cn(-c3ccc(C)c(Cl)c3)c(=S)[nH]2)cc1OC	i	i	i	i	41	102	i
CCOC(=O)[C@]12CCCCC/C=C\1N(CCc1ccc(Cl)cc1)C(=O)[C@H]2CC(=O)NCc1ccc(OC)c(OC)c1	nt	i	i	nt	nt	nt	nt
N#Cc1c(N)nc2c3c(sc(=N)c2c1N)NC(=O)CC3c1ccccc1 (centres undefined)	i	i	i	i	22	25	i
Cc1[nH]c(=O)c(C#N)cc1-c1ccccc1	i	i	i	i	20	20	i
N#Cc1ccc(CN2CCN(C(=O)CNC(=O)Cc3cccc4ccccc34)CC2)cc1	i	i	i	nt	22	i	i
Cc1ccc(CSc2nnc(-c3n[nH]c4c3CCC4)n2N)cc1	nt	i	i	nt	nt	nt	nt
CCCCc1ccc(NC(=O)c2ccc(N(C)S(C)(=O)=O)cc2)cc1	i	i	i	i	36	115	i
CCc1ccc(C(=O)CSc2ncn[nH]2)cc1	i	i	i	i	54	22	i
OC(c1ccccc1)(c1ccccc1)C1CCN(CCCNc2ccccc2Br)CC1	nt	i	i	nt	nt	nt	nt
CCOc1ccc(CCNC(=O)c2cc(-c3ccccc3)c(N3CCOCC3)s2)cc1OC	nt	i	i	nt	nt	nt	nt
CCc1nc2ccc(C(=O)Nc3ccc(OC)c(OC)c3)cn2c1N(CC)CCOC	i	i	i	nt	13	i	i
COc1ccc(NC(=O)COC(=O)c2ccc(N3CCCC3=O)cc2)cc1	i	i	i	i	i	nt	nt
C#CC(C)OC(=O)C(C)NC(=O)c1ccccc1 (centres undefined)	i	i	i	i	nt	14	i
OC(c1ccccc1)(c1ccccc1)C1CCN(CCCNc2ccc(Cl)cc2Cl)CC1	nt	i	i	nt	nt	nt	nt
Cc1cccc(NC(=O)CC2CCC2)c1	i	i	i	i	i	nt	nt
CSc1ccc(C#N)cc1NC(=O)c1ccc(Cl)nc1	i	i	i	i	i	nt	nt
O=C(CN(CCc1ccccc1)S(=O)(=O)c1ccc(Cl)s1)N1CCOCC1	nt	i	i	nt	nt	nt	nt
Cn1cc(-c2cccc3[nH]cc(-c4ccccc4)c23)c2ccccc21	nt	i	i	nt	nt	nt	nt
CCCCC[C@H](O)/C=C/[C@H]1CCC(=O)[C@@H]1CCCCCCC(=O)N1CCCCC1CO (some centres undefined)	i	i	i	i	79	97	i
